# Measured values taken from ChEMBL document CHEMBL3286129, “Optimization of peptidomimetic boronates bearing a P3 bicyclic scaffold as proteasome inhibitors” (Eur J Med Chem, 2014).
# Columns and labels:
# [1] = Cytotoxicity against human melanoma cells assessed as cell growth at 10 uM relative to control; assay type: functional; details: read-out: Activity
# In short: (§1)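 Single-concentration screen against a panel of human cancer cell lines. Each value is the mean percent growth across the cell lines of that tumour subpanel.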
# [2] = test system: TK-10; assay: Growth inhibition of human TK10 cells; assay type: functional
# [3] = target: T1, Proteasome Macropain subunit MB1 (Homo sapiens) (UniProt P28074); assay: Inhibition of chymotrypsin-like activity of 20S proteasome in human erythrocytes using Suc-Leu-Leu-Val-Tyr-AMC as substrate at 20 uM by fluorescence assay relative to control
# T1 sequence (whole entry): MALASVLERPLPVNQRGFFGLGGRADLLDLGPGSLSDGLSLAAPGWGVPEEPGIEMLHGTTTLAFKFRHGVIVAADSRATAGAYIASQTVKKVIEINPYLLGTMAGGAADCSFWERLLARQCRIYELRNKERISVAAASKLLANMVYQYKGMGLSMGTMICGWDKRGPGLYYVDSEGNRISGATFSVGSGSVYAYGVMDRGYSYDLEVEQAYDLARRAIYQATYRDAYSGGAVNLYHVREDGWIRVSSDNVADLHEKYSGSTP
# In short: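 Single inhibitor concentration, equivalent DMSO as negative control. AMC fluorescence read at ex 380/em 460 nm; percent inhibition of ChT-L activity.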
# [4] = Growth inhibition of human Hs 578T cells; assay type: functional
# [5] = Growth inhibition of human UACC62 cells; assay type: functional; details: UACC-62
# [6] = Growth inhibition of human UO31 cells; assay type: functional; details: UO-31
# [7] = test system: SN12C; assay: Growth inhibition of human SN12C cells; assay type: functional
# [8] = Growth inhibition of human BT549 cells; assay type: functional
# [9] = test system: MDA-MB-231; assay: Growth inhibition of human MDA-MB-231 cells; assay type: functional
# [10] = Growth inhibition of human NCI-ADR-RES cells; assay type: functional
# [11] = target: T2, Proteasome Macropain subunit MB1 (Homo sapiens, UniProt P28074); assay: Inhibition of chymotrypsin-like activity of 20S proteasome in human erythrocytes using Suc-Leu-Leu-Val-Tyr-AMC as substrate by fluorescence assay; details: read-out: Ki
# T2 sequence (P28074 whole entry): T1 sequence (whole entry)
# [12] = test system: A498; assay: Growth inhibition of human A498 cells; assay type: functional
# [13] = test system: NCI-H226; assay: Growth inhibition of human NCI-H226 cells; assay type: functional
# [14] = test system: MDA-MB-468; assay: Growth inhibition of human MDA-MB-468 cells; assay type: functional
# [15] = test system: SNB-19; assay: Growth inhibition of human SNB19 cells; assay type: functional
# [16] = test system: NCI-H322M; assay: Growth inhibition of human NCI-H322M cells; assay type: functional
# [17] = test system: A549; assay: Growth inhibition of human A549/ATCC cells; assay type: functional
# [18] = Growth inhibition of human HCC2998 cells; assay type: functional; details: HCC 2998
# [19] = Cytotoxicity against human CNSC cells assessed as cell growth at 10 uM relative to control; assay type: functional; details: read-out: Activity; in short: as §1
# [20] = test system: SR; assay: Growth inhibition of human SR cells; assay type: functional
# [21] = Growth inhibition of human HOP92 cells; assay type: functional
# [22] = test system: CAKI-1; assay: Growth inhibition of human CAKI-1 cells; assay type: functional
# [23] = test system: SW-620; assay: Growth inhibition of human SW620 cells; assay type: functional
# [24] = Growth inhibition of human HCT15 cells; assay type: functional
# [25] = test system: IGROV-1; assay: Growth inhibition of human IGROV1 cells; assay type: functional
# [26] = test system: MDA-MB-435; assay: Growth inhibition of human MDA-MB-435 cells; assay type: functional
# [27] = test system: HCT-116; assay: Growth inhibition of human HCT116 cells; assay type: functional
# [28] = test system: SNB-75; assay: Growth inhibition of human SNB75 cells; assay type: functional
# [29] = test system: DU-145; assay: Growth inhibition of human DU145 cells; assay type: functional
# [30] = read-out: LC50 (the source's name)
structure (smiles),measurement,setting,value
CC(C)C[C@H](NC(=O)Cn1ccc2ccc(Br)cc2c1=O)B(O)O,growth at 10 µM,[1],-17.1%
same,GI50,[2],0.65 µM
same,LC50,[2],> 100 µM
same,TGI,[2],7.22 µM
same,inhibition,[3],> 40%
same,GI50,[4],2.94 µM
same,TGI,[4],75.1 µM
same,CC50,[4]; [30],> 100 µM
same,GI50,[5],1.86 µM
same,LC50 (concentration killing 50% of cells),[5],97 µM
same,TGI,[5],10.4 µM
same,GI50,[6],1.61 µM
same,LC50,[6],61.6 µM
same,TGI,[6],11.1 µM
same,GI50,[7],3.52 µM
same,TGI,[7],55.2 µM
same,CC50,[7]; [30],> 100 µM
same,GI50,[8]; BT-549,0.44 µM
same,TGI,[8]; BT-549,2.65 µM
same,CC50,"[8]; BT-549, read-out: LC50 (the source's name)",> 100 µM
same,GI50,[9],3.18 µM
same,TGI,[9],19.8 µM
same,CC50,[9]; [30],> 100 µM
same,GI50,[10],21.5 µM
same,LC50,[10],> 100 µM
same,TGI,[10],> 100 µM
same,Ki,[11],0.053 µM
same,GI50,[12],0.1 µM
same,LC50,[12],28.6 µM
same,TGI,[12],0.58 µM
same,GI50,[13],0.47 µM
same,TGI,[13],1.84 µM
same,CC50,[13]; [30],5.39 µM
same,GI50,[14],0.3 µM
same,TGI,[14],1.1 µM
same,CC50,[14]; [30],> 100 µM
same,GI50,[15],3.86 µM
same,TGI,[15],> 100 µM
same,CC50,[15]; [30],> 100 µM
same,GI50,[16],> 100 µM
same,TGI,[16],> 100 µM
same,CC50,[16]; [30],> 100 µM
same,GI50,[17],4.58 µM
same,TGI,[17],> 100 µM
same,CC50,[17]; [30],> 100 µM
same,GI50,[18],2.46 µM
same,LC50,[18],31.4 µM
same,TGI,[18],6.37 µM
same,growth at 10 µM,[19],24.3%
same,GI50,[20],0.27 µM
same,TGI,[20],12.2 µM
same,CC50,[20]; [30],> 100 µM
same,GI50,[21]; HOP-92,2.56 µM
same,TGI,[21]; HOP-92,8.7 µM
same,CC50,"[21]; HOP-92, read-out: LC50 (the source's name)",> 100 µM
same,GI50,[22],0.41 µM
same,TGI,[22],10.5 µM
same,CC50,[22]; [30],> 100 µM
same,GI50,[23],0.46 µM
same,LC50,[23],> 100 µM
same,TGI,[23],8.19 µM
same,GI50,[24]; HCT-15,3.04 µM
same,TGI,[24]; HCT-15,> 100 µM
same,CC50,"[24]; HCT-15, read-out: LC50 (the source's name)",> 100 µM
same,GI50,[25],6.16 µM
same,LC50,[25],> 100 µM
same,TGI,[25],46.9 µM
same,GI50,[26],0.33 µM
same,TGI,[26],1.29 µM
same,CC50,[26]; [30],5.88 µM
same,GI50,[27],0.6 µM
same,LC50,[27],95.8 µM
same,TGI,[27],3.57 µM
same,GI50,[28],2.13 µM
same,LC50,[28],63.3 µM
same,TGI,[28],9.09 µM
same,GI50,[29],6.05 µM
same,TGI,[29],> 100 µM
same,CC50,[29]; [30],> 100 µM
